# Measured values reported in publication PMC4065302 (Diabetes Therapy, 2014).
# How the values were obtained:
# [1] = acidic pH; no reference given; cited from earlier work
# [2] = Serum IAsp and IDeg pharmacokinetics; format: in vivo, human
# How it was run: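 Subcutaneous abdominal dosing in T1DM subjects: insulin degludec 0.42 U/kg daily Days 1–5, insulin degludec/insulin aspart 0.6 U/kg on Day 6. Aspart was sampled predose to 12 h on Day 6. Degludec was sampled predose on Days 1–5, then to 48 h, plus 72, 96 and 120 h. Serum levels were measured by validated analyte-specific ELISAs; full analysis set n = 22.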
# [3] = cited from earlier work
# [4] = system: subjects with type 1 diabetes mellitus; assay: Safety and tolerability monitoring; format: in vivo, human; details: 22 subjects
# How it was run: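 Adults 18–65 y with T1DM on insulin ≥12 months. Regimen: insulin degludec 0.42 U/kg s.c. once daily (~8 p.m.) Days 1–5, then single insulin degludec/insulin aspart 0.6 U/kg s.c. on Day 6, with bolus insulin aspart as needed. Monitored: treatment-emergent AEs, confirmed hypoglycemia (severe per ADA, or plasma glucose <3.1 mmol/L or blood glucose <2.8 mmol/L), physical exam, vital signs, ECG, labs. Summarized descriptively.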
# [5] = while IDeg steady state was being attained (Days 1-5)
substance,measurement,setting,value
Insulin glargine,pH at which soluble,[1],4
insulin aspart [IAsp],"AUCIAsp,0–12h (total serum exposure of IAsp in IDegAsp)","[2]; mean, n = 22, serum, ELISA, IDegAsp 0.6 U/kg s.c. (0.18 U/kg IAsp), Day 6","1,087 pmol h/L"
same,"t max,IAsp","[2]; median, n = 22, serum, ELISA, IDegAsp 0.6 U/kg s.c., Day 6",1.33 h
insulin degludec [IDeg],time to clinical steady state,[2]; once-daily IDeg 0.42 U/kg s.c.,2 to 3 days
same,duration of action,[3],exceeding 42 h
same,half-life,[3]; no reference given,> 24 h
same,injection site reactions,"[4]; during the trial, s.c. administration",No injection site reactions
same,"treatment-emergent changes in clinical laboratory parameters, vital signs, physical examination or ECG",[4]; following subcutaneous administration,no significant treatment-emergent changes
same,confirmed hypoglycemic episodes,[4]; [5],22 episodes
same,subjects with confirmed hypoglycemic episodes,[4]; [5],13 subjects
